pEC50: −log10 of the molar value. One block for each compound: values may come before it. The source made the active and inactive calls.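 How the source made its calls: active means a clear dose-dependent calcium response in rat M1 cells, with a fitted half-maximal potency; inactive means the rest.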
Biological target: Muscarinic acetylcholine receptor M1 (Rattus norvegicus) (UniProt P08482)
Experiment: potentiation of ACh at rat M1 – CHO cells, calcium fluorescence, counter-screen for M4 PAM project, dose response (AID 588749)
Settings: Fluo-4 calcium fluorescence
Procedure, shortened: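 Material: rat M1 CHO cells. Also added: acetylcholine at EC20, followed by acetylcholine at EC80. Schedule: 144 s compound pre-incubation, 37 °C. Detection: Fluo-4 calcium flux fluorescence. Measure: % max ACh response and EC50.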

Chain of Muscarinic acetylcholine receptor M1 (Rattus norvegicus) (P08482 whole entry, looked up): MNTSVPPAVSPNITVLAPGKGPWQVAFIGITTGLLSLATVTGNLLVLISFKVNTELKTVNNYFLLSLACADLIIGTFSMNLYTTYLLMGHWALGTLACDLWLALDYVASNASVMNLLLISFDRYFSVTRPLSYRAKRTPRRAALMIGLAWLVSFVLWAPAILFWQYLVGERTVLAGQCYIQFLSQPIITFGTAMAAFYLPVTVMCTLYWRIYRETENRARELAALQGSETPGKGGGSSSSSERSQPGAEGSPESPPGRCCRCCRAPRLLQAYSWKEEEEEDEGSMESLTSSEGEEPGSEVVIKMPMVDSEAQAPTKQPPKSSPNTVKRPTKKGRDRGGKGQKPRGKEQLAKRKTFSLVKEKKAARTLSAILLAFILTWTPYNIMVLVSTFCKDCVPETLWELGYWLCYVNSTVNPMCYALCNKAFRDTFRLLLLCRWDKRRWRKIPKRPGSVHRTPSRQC

Compound: Cc1nc2sc(C(=O)NC3CC3)c(N)c2c(C)c1Cl
- pEC50: 6.03

Compound: Cc1nc2sc(C(=O)NCc3cccc(F)c3F)c(N)c2c(C)c1Cl
- percent of ACh max response (at 30 µM (top of the series)): inactive

Compound: Cc1nc2sc(C(=O)NCc3ccccc3)c(N)c2c(C)c1Cl
- percent of ACh max response (at 37.4 µM (top of the series)): inactive

Compound: Cc1nc2sc(C(=O)NCc3ccc4c(c3)OCO4)c(N)c2c(C)c1Cl
- percent of ACh max response (at 36.8 µM (top of the series)): inactive

The next lines start with the values.

- percent of ACh max response (at 30 µM (top of the series)): inactive
Compound: Cc1nc2sc(C(=O)NCc3ccncn3)c(N)c2c(C)c1Cl

- percent of ACh max response (at 45.3 µM (top of the series)): inactive
Compound: Cc1nc2sc(C(=O)NCc3cccnc3)c(N)c2c(C)c1Cl

- percent of ACh max response (at 30 µM (top of the series)): inactive
Compound: Cc1nc2sc(C(=O)NCCc3ccncc3)c(N)c2c(C)c1Cl

- percent of ACh max response (at 45.3 µM (top of the series)): inactive
Compound: Cc1nc2sc(C(=O)NCc3ccncc3)c(N)c2c(C)c1Cl

- percent of ACh max response (at 30 µM (top of the series)): inactive
Compound: Cc1nc2sc(C(=O)NCc3nccs3)c(N)c2c(C)c1Cl

Reference: PubChem BioAssay AID588749 (Vanderbilt Specialized Chemistry Center, 2011)
